Assay results reported in ChEMBL document CHEMBL1134346, “Labeling and evaluation of N-[11C]methylated quinoline-2-carboxamides as potential radioligands for visualization of peripheral benzodiazepine receptors” (J Med Chem, 2001).

What was measured:
[1] = species: Rattus norvegicus; assay: Tissue (testicle) distribution in Albino male CD rats after 30 minutes expressed as percent of injected dose per gram of organ.; assay type: ADME, organism-based; details: in vivo, 0.5 h
In short: (§1)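 Male albino CD rats (225-250 g) received the 11C-labelled radioligand in saline by tail-vein injection. Three rats per time point were decapitated under light ether anaesthesia at 5, 15, 30, 60 or 90 min. Blood was collected heparinized and plasma separated by centrifugation. The pituitary was dissected from the brain. Lung, liver (three-lobe pieces) and right deltoid muscle were sampled, washed in cold saline, gamma-counted and weighed. Results are %I.D./g.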

[2] = species: Rattus norvegicus; assay: Tissue (lung) concentration of radioactivity at 30 min post-injection into Albino male CD rats with vehicle.; assay type: ADME, organism-based; details: in vivo, 0.5 h
In short: (§2)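 Blocking study in male albino CD rats, five per group. Immediately before the 11C radioligand (in saline, i.v. tail vein), rats received 30 µL tail-vein PK 11195 (5 mg/kg; 1.4-1.6 mg) in DMSO:EtOH 1:1, or vehicle. Rats were decapitated at 30 min. Tissues were dissected, washed, gamma-counted and weighed as in the biodistribution study. Results are %I.D./g.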

[3] = biological target: Translocator protein (Rattus norvegicus) (UniProt P16257); assay: Tissue (muscle) concentration of radioactivity at 30 min post-injection into Albino male CD rats after pretreatment with cold PK 11195.; assay type: functional; in short: as §2
Chain of Translocator protein (Rattus norvegicus) (P16257 whole entry, looked up): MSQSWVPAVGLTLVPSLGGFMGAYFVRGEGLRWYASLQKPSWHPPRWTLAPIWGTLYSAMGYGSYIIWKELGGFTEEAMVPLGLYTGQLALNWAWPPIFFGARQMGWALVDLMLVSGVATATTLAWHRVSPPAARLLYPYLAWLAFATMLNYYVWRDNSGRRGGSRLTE

[4] = biological target: Translocator protein (Rattus norvegicus) (UniProt P16257); assay: Tissue (blood) concentration of radioactivity at 30 min post-injection into Albino male CD rats after pretreatment with cold PK 11195.; assay type: functional, tissue-based
In short: (§3)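 Separate groups of five rats received tail-vein PK 11195 (1.4-1.6 mg; 5 mg/kg) in 30 µL DMSO:EtOH 1:1, or vehicle alone, immediately before iv radioligand (90-170 µCi in saline, 0.9-1 Ci/µmol). Rats were decapitated at 30 min and tissues gamma-counted; values are %I.D./g.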

[5] = species: Rattus norvegicus; assay: Tissue (muscle) distribution in Albino male CD rats after 15 minutes expressed as percent of injected dose per gram of organ.; assay type: ADME, organism-based; details: in vivo, 0.25 h; in short: as §1
[6] = species: Rattus norvegicus; assay: Tissue (pituitary) concentration of radioactivity at 30 min post-injection into Albino male CD rats with vehicle.; assay type: ADME, organism-based, Pituitary gland; details: in vivo, 0.5 h; in short: as §2
[7] = species: Rattus norvegicus; assay: Tissue (pituitary) distribution in Albino male CD rats after 60 minutes expressed as percent of injected dose per gram of organ.; assay type: ADME, organism-based, Pituitary gland; details: in vivo, 1 h; in short: as §1
[8] = species: Rattus norvegicus; assay: Tissue (plasma) distribution in Albino male CD rats after 60 minutes expressed as percent of injected dose per gram of organ.; assay type: ADME, organism-based; details: in vivo, 1 h; in short: as §1
[9] = species: Rattus norvegicus; assay: Tissue (intestine) distribution in Albino male CD rats after 90 minutes expressed as percent of injected dose per gram of organ.; assay type: ADME, organism-based; details: in vivo, 1.5 h
In short: (§4)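 Radioligand given in saline into tail vein of male albino CD rats (225-250 g); 100-200 µCi per animal, 1-2 Ci/µmol at injection depending on radioligand. Three rats per time point were decapitated under light ether anaesthesia. Blood, plasma, brain regions and washed organs were weighed and gamma-counted. Uptake is %I.D./g tissue, mean ± SD.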

[10] = species: Rattus norvegicus; assay: Tissue (blood) concentration of radioactivity at 30 min post-injection into Albino male CD rats with vehicle.; assay type: ADME, organism-based; details: in vivo, 0.5 h; in short: as §3
[11] = species: Rattus norvegicus; assay: Tissue (blood) concentration of radioactivity at 30 min post-injection into Albino male CD rats with vehicle; assay type: ADME, organism-based; details: in vivo, 0.5 h; in short: as §3
[12] = species: Rattus norvegicus; assay: Tissue (Muscle) distribution in Albino male CD rats after 15 minutes expressed as percent of injected dose per gram of organ.; assay type: ADME, organism-based; details: in vivo, 0.25 h; in short: as §4

I.D./g [1] | I.D./g [2] | I.D./g [3] | I.D./g [4] | I.D./g [5] | I.D./g [6] | I.D./g [7] | I.D./g [8] | I.D./g [9] | I.D./g [10] | I.D./g [11] | I.D./g [12] | SMILES
0.08% | 0.91% | > 0.07% | < 0.06% | 0.14% | 0.25% | 0.25% | 0.03% | 0.37% | 0.03% |  |  | CCC(C)N(C)C(=O)c1nc2ccccc2c(-c2ccccc2)c1C (stereo not given)
0.13% | 0.35% | > 0.02% | > 0.02% |  | 0.11% | 0.36% | 0.05% | 0.68% |  | 0.01% | 0.25% | Cc1c(C(=O)N(C)Cc2ccccc2)nc2ccccc2c1-c1ccccc1
0.09% | 0.56% | < 0.03% | > 0.04% | 0.13% | 0.09% | 0.14% | 0.06% | 0.24% | 0.04% |  |  | CCC(C)N(C)C(=O)c1nc2ccccc2c(-c2ccccc2F)c1C (stereo not given)
